“Also recorded” adds a separate entry of the source.
Key:
[1] = system: MDA-MB-435 human melanoma cells; assay: Cytotoxicity against MDA-MB-435 cells; format: cell-based; settings: MDA-MB-435, 72 h, read-out: IC50 value toward the MDA-MB-435 human melanoma cells
[2] = system: OVCAR3 human ovarian cancer cells; assay: Cytotoxicity against OVCAR3 cells; format: cell-based; settings: OVCAR-3, 72 h, read-out: IC50 value toward the OVCAR3 human ovarian cancer cells
[3] = biological target: Na^+/K^+-ATPase (adenosine 5′-triphosphatase from porcine cerebral cortex); settings: read-out: Na+/K+-ATPase activity inhibition, IC50; previous investigation; cited from earlier work
[4] = system: glucose uptake in H1299 human lung cancer cells; assay: Glucose uptake assay; format: cell-based; settings: 30 μM, 15 min treatment; WZB117 30 μM as positive control
Summary of the method: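 H1299 cells (DMEM, 25 mM glucose, 10% FBS, 37 °C, 5% CO2) in 24-well plates; washed, serum-starved in FBS-free DMEM 1.5 h, then 30 min in glucose-free KRP. Test compound at final 30 μM for 15 min. Uptake then started with 37 MBq/L 2-deoxy-D-[3H]glucose plus 1 mM glucose (final) for 40 min. Stopped with PBS; lysate radioactivity counted by liquid scintillation. Triplicate, three independent experiments; Student's t-test versus vehicle.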

[5] = system: HT-29 human colon cancer cells; assay: Cytotoxicity against HT-29 cells; format: cell-based; settings: HT-29, 72 h, read-out: IC50 value toward the HT-29 human colon cancer cells

Structure (SMILES)	IC50 [1] [µM]	IC50 [2] [µM]	IC50 [3] [µM]	Inhibition of glucose uptake/transport in H1299 cells [4]	IC50 [5] [µM]
CO[C@H]1[C@H](O[C@H]2CC[C@]3(C=O)[C@H]4CC[C@]5(C)[C@@H]6CC[C@]5(O[C@H]5OC(=O)C[C@H]56)[C@@H]4CC[C@]3(O)C2)O[C@H](C)[C@H](O)[C@@H]1OC [Compound 3a, (+)-20,22-dihydro-14,21-epoxystrebloside]	> 20				
CO[C@H]1[C@H](O[C@H]2CC[C@]3(C=O)[C@H]4CC[C@]5(C)[C@@H](C6=CC(=O)OC6)CC[C@]5(O)[C@@H]4CC[C@]3(O)C2)O[C@H](C)[C@H](O)[C@@H]1OC [Compound 3, (+)-strebloside]		0.13	0.16	did not inhibit glucose uptake; also recorded: did not inhibit glucose transport	0.17
CC(=O)O[C@H]1C(=O)[C@@]2(C)[C@H]([C@H](OC(=O)c3ccccc3)[C@]3(O)C[C@H](OC(=O)[C@H](O)[C@@H](NC(=O)c4ccccc4)c4ccccc4)C(C)=C1C3(C)C)[C@]1(OC(C)=O)CO[C@@H]1C[C@@H]2O [Paclitaxel, reference compound]					0.0008
CO[C@H]1[C@H](O[C@H]2CC[C@]3(C=O)[C@H]4CC[C@]5(C)[C@](O)(C6=CC(=O)OC6)CC[C@]5(O)[C@@H]4CC[C@]3(O)C2)O[C@H](C)[C@H](O)[C@@H]1OC [Compound 1, (3β)-3-[(2,3-di-O-methyl-β-D-fucopyranosyl)oxy]-5β,14β,17β-trihydroxy-19-oxo-17-epi-card-20(22)-enolide]	> 20				
